The values that follow come from ChEMBL document CHEMBL3860044, “The Rational Design, Synthesis, and Antimicrobial Properties of Thiophene Derivatives That Inhibit Bacterial Histidine Kinases” (J Med Chem, 2016).

≈ marks a conversion by molar mass, not a printed value. Calls of active or inactive are those of the source. The rule behind the calls is not given here.

For series [1], the system named is Staphylococcus aureus. The series can be described thus: Bactericidal activity against Staphylococcus aureus ATCC 29213 by broth microdilution method. The series is classed as functional. The method in brief:
(§1)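 Clinical resistant isolates and quality control strains (S. aureus ATCC 29213, E. coli ATCC 25922) are tested by EUCAST broth microdilution with a 10⁶ bacteria/mL inoculum, in triplicate, with or without a fixed adjuvant concentration. For MBC, the MIC dilution and at least two more concentrated dilutions are plated and CFU/mL counted.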
A general note: Broth dilution looks for growth in wells or tubes with falling amounts of substance.

In series [2] the test system is Staphylococcus aureus. In words: Antibacterial activity against Staphylococcus aureus ATCC 29213 by broth microdilution method. The series is classed as functional. A digest of the protocol:
as §1

The subject of series [3] is Bacillus subtilis. The series can be described thus: Inhibition of Bacillus subtilis cytoplasmic Walk CA domain (204 to 612 residues) autophosphorylation at 1 mM preincubated for 5 mins followed by [gamma-32P] ATP addition measured after 3 mins by SDS-PAGE based phosphor imaging method. The method in brief:
(§2)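 Screen used cytoplasmic WalK fragments. 2 µM kinase in Epps buffer pH 8.5 with 20 mM MgCl2, 0.1 mM EDTA and 5% glycerol. Compound at 1 mM final in 10% DMSO, added 5 min before ATP (1 mM final including [γ-32P]ATP). Stopped with SDS loading buffer, run on SDS-PAGE, read by phosphorimaging.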

In series [4] the test system is Bacillus subtilis. The series can be described thus: Inhibition of Bacillus subtilis cytoplasmic Walk CA domain (272 to 612 residues) autophosphorylation at 1 mM preincubated for 5 mins followed by [gamma-32P] ATP addition measured after 3 mins by SDS-PAGE based phosphor imaging method. The method in brief:
as §2

Series [5] in a line: Inhibition of Bacillus subtilis JH642 Hexa-his-tagged PhoR cytoplasmic domain (186 to 589 residues) autophosphorylation expressed in Escherichia coli BL21(DE3) preincubated for 5 mins followed by [gamma-32P] ATP addition measured after 8 to 60 mins by SDS-PAGE based phosphor imaging method. Further details: species or system Bacillus subtilis subsp. subtilis str. JH642. The method in brief: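 His6-PhoR purified by Ni-NTA after IPTG induction (1 mM, 16 °C). For IC50: 0.5 µM kinase in Epps pH 8.5, MgCl2, EDTA, glycerol buffer; compound 0–800 µM (two-fold steps), DMSO held constant, 5 min before ATP at 2.5 µM final, cold:hot ratio 1:1. Stopped with SDS loading buffer after 60 min; SDS-PAGE, phosphorimaging, densitometry.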

Series [6] has as its system Bacillus subtilis. In words: Inhibition of Bacillus subtilis KinA autophosphorylation.
Series [7] can be described thus: Inhibition of Bacillus subtilis JH642 Hexa-his-tagged ResE cytoplasmic domain (203 to 589 residues) autophosphorylation expressed in Escherichia coli BL21(DE3) preincubated for 5 mins followed by [gamma-32P] ATP addition measured after 8 to 60 mins by SDS-PAGE based phosphor imaging method. Also on record: species or system Bacillus subtilis subsp. subtilis str. JH642. The method in brief:
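His6-ResE purified by Ni-NTA after IPTG induction (1 mM, 16 °C). For IC50: 0.5 µM kinase in Epps pH 8.5, MgCl2, EDTA, glycerol buffer; compound 0–800 µM (two-fold steps), DMSO held constant, 5 min before ATP at 2.5 µM final, cold:hot ratio 1:10. Stopped with SDS loading buffer after 8 min; SDS-PAGE, phosphorimaging, densitometry.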

Series [8] can be described thus: Inhibition of Enterococcus faecalis Hexa-his-tagged IreK autophosphorylation expressed in Escherichia coli BL21(DE3) preincubated for 5 mins followed by [gamma-32P] ATP addition measured after 15 mins by SDS-PAGE based phosphor imaging method. A digest of the protocol: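 His6-IreK expressed in E. coli BL21(DE3) with IPTG at 16 °C and purified by Ni-NTA. Autophosphorylation run as for the histidine kinases: 0.5 µM kinase, 2.5 µM ATP with [γ-32P]ATP, compound 0–800 µM added before ATP.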

A short description of series [9]: Inhibition of Escherichia coli DNA gyrase supercoiling activity using relaxed pUC19 DNA as substrate after 30 mins by agarose gel electrophoresis. The method in brief: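 E. coli gyrase (1 U) with 75 ng relaxed pUC19 in kit buffer with 2% DMSO. Compound at 6.25–800 µM final, ciprofloxacin as control. Incubated 30 min at 37 °C, stopped with loading dye, supercoiling read by agarose gel electrophoresis.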

Series [10] is described as follows: Solubility of compound in aqueous solution. To be noted: buffer. The series is classed as physicochemical.
The next series concerns Escherichia coli. The series can be described thus: Antibacterial activity against Escherichia coli ATCC 25922 by broth microdilution method. The series is classed as functional. The method in brief:
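Broth microdilution per EUCAST, quality-control strain alongside resistant clinical isolates; inoculum 10⁶ bacteria per mL; run in triplicate with or without adjuvant at fixed 25 µg/mL combined with β-lactams or ofloxacin. MIC read as lowest concentration with no growth; MBC from plating the MIC dilution and at least two higher dilutions, counting CFU/mL.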

What is called MBC is the lowest tested concentration that kills the bacteria rather than only halting them. A word on the MIC: it is the least concentration at which growth counts as inhibited. Lower therefore signals greater potency. For `CC1(C)S[C@@H]2[C@H](NC(=O)Cc3ccccc3)C(=O)N2[C@H]1C(=O)O` [PENICILLIN G], the minimum bactericidal concentration (MBC) in the series with Staphylococcus aureus [1] was determined as 0.5 µg/mL (≈ 1.5 µM). In the series with Staphylococcus aureus [2], this compound returned an MIC of 0.5 µg/mL (≈ 1.5 µM).
What is called IC50 is the concentration needed to halve the response being measured. In the case of `COc1cccc(-c2ccc([N+](=O)[O-])s2)c1OC`, the inhibition result in the series with Bacillus subtilis [3], in the series on Bacillus subtilis [4] and in the series on Bacillus subtilis [6] was “Active” throughout. The 50% inhibitory concentration (IC50) was 1.63 µM in [5], 102 µM in series [7], more than 800 µM in series [8] and more than 800 µM in [9].
As to `Cl.Nc1ccc(-c2ccc([N+](=O)[O-])s2)cc1`, the solubility result in series [10] is given as “Insoluble”.
Same read-out and setting: to `CC(=O)c1ccc(-c2ccc(N)cc2)s1.Cl` belongs “Insoluble”; to `CC(=O)c1ccc(-c2cccc(N)c2)s1.Cl`, “Insoluble”.
Take `CC(=O)c1ccc(-c2ccc(N)cc2)s1`: the inhibition result with Bacillus subtilis [3], in the series with Bacillus subtilis [4] and in the series with Bacillus subtilis [6] was “Active” each time.
For `Nc1ccc(-c2ccc([N+](=O)[O-])s2)cc1`, the IC50 in [5] is 21.4 µM; in series [7], 52.3 µM; in series [8], more than 800 µM; in [9], more than 400 µM.
For the compound `CC1(C)S[C@@H]2[C@H](NC(=O)[C@H](N)c3ccc(O)cc3)C(=O)N2[C@H]1C(=O)O` [AMOXICILLIN], the MIC in the series on Escherichia coli was found to be 4 µg/mL (≈ 10.9 µM).
